# Most compounds without a hit are left out; they make up all but 3.6% or so of the library.
# NadD block = inhibitors of Staphylococcus aureus NadD; AID 602399; purified NadD enzyme, colorimetric absorbance read-out; inhibition, % at 20 µM; 360,000 tested, 0.78% active; in the data active = inhibition above about 26%
# UCH37 inh = inhibitors of human deubiquitinating enzyme UCH37; AID 588478; inhibition, % (concentration not given with the values); Q9Y5K5; 330,000 tested, 0.33% active; purified proteasome/UCH37, Ub-AMC cleavage fluorescence;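 active = mean inhibition over replicate wells above about 20%, limit read from the data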
#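 Assay system: Proteasome-bound UCH37. Buffer or medium: pH 7.4 Tris-HCl (50 mM) with ovalbumin, ATP-MgCl2, DTT. Incubation: 30 min preincubation with enzyme, 25 min cleavage at room temperature. Measured by: fluorescence, ex 355 nm, em 460 nm. Read-out basis: percent inhibition. Control set: wells without proteasome as full block, compound-free enzyme plus substrate as uninhibited.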
# SENP1 inh = blocks the human SENP1 SUMO protease catalytic domain. inhibition, % at 10 µM. recombinant SENP1 catalytic domain, CyPet-SUMO1-YPet FRET cleavage. 360,000 tested, 0.21% active. Q9P0U3;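 active = inhibition at least 30% at 10 µM, raw YFP signal under a set limit, fluorescence ratio 0.5 to 1.5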
# Target sequence (Q9P0U3 419-644 limits assumed): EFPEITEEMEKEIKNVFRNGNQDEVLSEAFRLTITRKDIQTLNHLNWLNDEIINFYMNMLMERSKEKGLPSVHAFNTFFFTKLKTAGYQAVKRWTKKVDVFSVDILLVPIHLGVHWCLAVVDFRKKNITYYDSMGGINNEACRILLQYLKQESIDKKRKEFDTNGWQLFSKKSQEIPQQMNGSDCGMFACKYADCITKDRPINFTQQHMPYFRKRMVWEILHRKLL
#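 Test system: human SENP1 catalytic domain; medium: Tris pH 8 buffer plus EDTA, NaCl, BME, BSA, NP40, catalase; incubation: 50 min reaction at room temperature; technique: FRET, CFP and YFP emission; controls: no-enzyme low control and enzyme-plus-DMSO high control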
# ATG4B inhibitor = ATG4B (human) cysteine protease inhibition; ATG4B cleavage of LC3-PLA2, NBD-HPC fluorescence, 1 h; inhibition, % at 8.33 µM; 340,000 tested, 0.51% active; AID 504462; in the data active = inhibition above about 40%
# Target sequence (Q9Y4P1 whole entry, looked up): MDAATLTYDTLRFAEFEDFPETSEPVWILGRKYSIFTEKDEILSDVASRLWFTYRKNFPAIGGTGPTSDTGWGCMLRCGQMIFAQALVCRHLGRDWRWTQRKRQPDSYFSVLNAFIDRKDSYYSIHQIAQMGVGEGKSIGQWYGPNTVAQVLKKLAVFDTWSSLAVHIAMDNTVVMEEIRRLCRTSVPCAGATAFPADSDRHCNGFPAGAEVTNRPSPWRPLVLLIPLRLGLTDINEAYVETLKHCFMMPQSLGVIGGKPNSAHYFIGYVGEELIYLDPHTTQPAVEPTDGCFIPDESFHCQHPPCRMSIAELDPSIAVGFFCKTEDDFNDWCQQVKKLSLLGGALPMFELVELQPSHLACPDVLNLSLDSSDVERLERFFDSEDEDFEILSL
# NR3A LBD binder = modulators (binders) of human NR3A ligand-binding domain. NR3A LBD differential scanning fluorimetry, Tm shift; 0% = protein alone, 100% = glycine-bound protein. 340,000 tested, 2.5% active. Tm shift relative to glycine control, % at 25 µM. AID 1259313;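 active = melting temperature shift of at least 10% of the positive control shift, at one fixed dose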
# Hits are given with their value; 0 = inactive; - = no result shown; ! = a repeat was not active.
SMILES,NadD block,UCH37 inh,SENP1 inh,ATG4B inhibitor,NR3A LBD binder
COc1ccc(NC(=O)C2CCN(S(=O)(=O)c3c(C)noc3C)CC2)cc1,0,0,0,0,0
O=C(CN1c2ccccc2Sc2ccccc21)N/N=C/c1ccc([N+](=O)[O-])cc1,0,-,0,0,32.5
O=[N+]([O-])c1cc(C(F)(F)F)cc([N+](=O)[O-])c1NCCNC(=S)Nc1cccc(F)c1,0,0,0,0,17
O=C(COc1ccc(Br)cc1)Nc1ccccc1N1CCCC1,0,27.8,0,0,0
COc1ccc(NC(=O)/C(N=Nc2ccc(Cl)c(S(=O)(=O)Nc3ccc(Cl)cc3)c2)=C(\C)O)cc1,30.8,0,0,0,0
CC(=O)Nc1ccc(-c2csc(Nc3cc(C)ccn3)n2)cc1,0,0,0,0,24.7
CC(C)c1nc2sc3c(SCC(=O)NCc4ccco4)ncnc3c2c2c1CCC2,46.3,0,0,0,0
Cc1cc2c(cc1S(=O)(=O)N1CCN(c3ccccc3F)CC1)OCC(=O)N2,0,0,0,0,13
O=C(Nc1cccc(C(F)(F)F)c1)c1cc2c(s1)-c1ccccc1OC2,0,0,0,0,36.6
C/C(=N\NC(=O)c1cc(-c2cccc([N+](=O)[O-])c2)n[nH]1)c1ccc(F)cc1,0,-,0,0,63
CCN(CC)C(=O)C(=O)NN=Cc1ccc(Br)cc1,-,0,-,-,-
Cc1coc2c1C(=O)C(=O)c1c-2ccc2c1CCCC2(C)C,33,0,0,0,0
COC(=O)c1c(NC(=O)COC(=O)c2ccc(O)cc2)sc2c1CCCCC2,0,0,0,0,17.8
O=c1c2ccccc2nc(COc2ccccc2)n1/N=C/c1cc([N+](=O)[O-])ccc1O,0,-,0,0,22.0
c1ccc(-c2csc3ncnc(N4CCOCC4)c23)cc1,0,0,0,0,0
O=C1COc2ccc(S(=O)(=O)N3CCN(c4ccccc4F)CC3)cc2N1,0,0,0,0,12
O=C(Nc1ccc(S(=O)(=O)NC2=NCCCCC2)cc1)c1cc(S(=O)(=O)N2CCOCC2)ccc1F,0,0,0,0,21.8
Fc1ccc(NC(=S)Nc2cc(-c3ccccc3)[nH]n2)cc1Cl,0,0,0,0,26
Nc1n[nH]c(N)c1N=Nc1ccc(Cl)cc1Cl,0,0,0,0,20
Cc1ccc2nc(-c3ccc(NC(=O)CCN4C(=O)c5ccccc5C4=O)cc3)sc2c1,0,-,0,0,18
O=C(N/N=C/c1ccc(Br)cc1)c1ccc(Br)o1,0,-,0,0,19
O=C(Nc1nccs1)c1cccc(N2C(=O)C3C4C=CC(C4)C3C2=O)c1 (stereo not drawn),0,29.1,0,0,0
CCOc1cc(C=NNC(=O)c2cccc(S(=O)(=O)N3CCCC3)c2)ccc1OCC(=O)N(C)C,-,0,-,-,-
Cc1ccccc1/C=C1\SC(=S)N(/N=C/c2cc([N+](=O)[O-])ccc2O)C1=O,0,-,0,0,0
CS(=O)(=O)N(CC(=O)Nc1cccc([N+](=O)[O-])c1)c1ccccc1,0,0,0,0,0
SMILES,NadD block,UCH37 inh,SENP1 inh,ATG4B inhibitor,NR3A LBD binder
CCOC(=O)/C(=N\Nc1ccc(OC)cc1)c1csc(Nc2ccccc2)n1,0,-,0,0,0
CN(/N=C/c1ccc2c(c1)OCO2)c1ccccc1,0,-,0,0,11
COc1cc(-c2cc(=O)c3ccc(O)cc3o2)cc(OC)c1OC,0,-,0,-,-
Fc1ccc(-c2csc(NC(=S)Nc3ccccc3)n2)cc1,0,0,0,0,25
COc1c(Cl)cccc1-c1cn2ccc(C)cc2n1,0,0,0,0,10.9
COc1cc2[nH]c(=S)nc(NCc3ccc(Cl)cc3)c2cc1OC,0,0,0,0,35.0
O=C(NCc1nc(-c2ccc(C(F)(F)F)cc2)no1)Nc1cc(Cl)cc(Cl)c1,0,0,0,0,32.8
O=C(COc1ccc(F)cc1)Nc1nc2c(s1)CCCC2,0,0,0,0,14
Cc1ccc(C(=O)OCc2nnc(-c3ccccc3)o2)s1,0,0,0,0,0
CCCCNC(=O)c1ccc(CNc2c(N3CCC(C(=O)OCC)CC3)c(=O)c2=O)cc1,0,0,0,0,11.2!
COc1cc(/C=C2/C(=O)NN(c3ccc(C)c(Cl)c3)C2=O)cc([N+](=O)[O-])c1O,0,0,0,0,0
O=C(CCNC(=O)c1ccccc1Cl)Nc1ccc(Br)c(C(F)(F)F)c1,0,24,0,0,0
CCOC(=O)c1c(C)[nH]c(N=Nc2cc(C(=O)O)cc(C(=O)O)c2)c1C,0,24.0,0,0,0
CC(=O)Nc1cc(-c2ccc(Cl)cc2)[nH]n1,0,0,0,0,0
Fc1ccccc1SCc1nnc(-c2ccccc2Br)o1,0,32,0,0,0
O=C(/C=C/c1ccccc1Cl)NCCc1ccc(F)cc1,0,0,0,0,14
COc1ccc(C2=CC3=C(Br)C(=O)C(C)(OC(=O)c4ccco4)C(=O)C3=CO2)cc1 (stereo not drawn),0,0,0,82.3,0
CC(=NNC(=O)c1ccccn1)C12CC3CC(CC(C3)C1)C2,-,0,-,-,-
Cc1ccc(C)c(NS(=O)(=O)c2ccc3oc(=O)ccc3c2)c1,0,0,0,0,0
O=c1c2c(-c3ccc(Cl)cc3)csc2ncn1N=Cc1cccc([N+](=O)[O-])c1O,-,0,-,-,-
CCOc1ccc(C=NOCC(=O)Nc2cc(S(=O)(=O)N3CCOCC3)ccc2OC)cc1,-,0,-,-,-
O=C(CCCCC(=O)NN=Cc1ccccc1O)NN=Cc1ccccc1O,0,0,0,0,35
CCCOc1ccc2c(c1)C(=NN=C(N)N)c1cc(OCCC)ccc1-2,0,0,0,0,34.1
COc1cc(/C=N\NC(=O)c2ccc(-c3ccccc3)cc2)cc(OC)c1O,0,-,0,0,12
O=C(Cc1ccccc1)NN=Cc1cccn1-c1ccc([N+](=O)[O-])cc1,-,0,-,-,-
SMILES,NadD block,UCH37 inh,SENP1 inh,ATG4B inhibitor,NR3A LBD binder
O=C(CSc1nnc(-c2ccc(O)cc2)o1)Nc1ccc2c(c1)OCCO2,0,0,0,0,0
CC(=O)c1c(OC(=O)c2ccccc2Br)ccc2c(C)cc(=O)oc12,0,0,0,0,13
COCCN(CCOC)S(=O)(=O)c1ccc(C(=O)Nc2nc(-c3ccccc3)c(C(=O)c3ccccc3)s2)cc1,0,0,0,0,0
COc1ccc(C=NN=Cc2ccc(OC)cc2)cc1,-,0,-,-,-
CC1CCc2c(sc(N=Cc3cccnc3)c2C(N)=O)C1 (stereo not drawn),-,0,-,-,-
O=C(N/N=C/c1cccc([N+](=O)[O-])c1)c1c[nH]c2ccccc12,0,-,0,0,27.2
COc1ccccc1C(=O)NCC(=O)N1CCN(S(=O)(=O)c2ccccc2C(F)(F)F)CC1,0,0,0,0,0
CC(=NNC(=O)c1ccc(Br)cc1)c1cccnc1,-,0,-,-,-
O=C(NC(=S)Nc1ccccc1C(=O)O)c1cncc(Br)c1,0,0,0,0,0
S=c1[nH]nc(C2CCCCC2)n1N=Cc1ccncc1,-,0,-,-,-
O=C(Nc1ccc(-c2nc3ccccc3s2)c(O)c1)C1=COCCO1,0,0,0,0,36
O=C(Nc1c(C(=O)O)[nH]c2ccc(F)cc12)c1cccc(C(F)(F)F)c1,0,0,0,0,12.5
NC(=NOC(=O)CSc1ccccc1)c1cccc([N+](=O)[O-])c1,-,0,-,-,-
O=C(NN=Cc1cccc(Oc2ccccc2)c1)c1ccc(O)cc1O,-,0,-,-,-
